What is called MIC is the lowest concentration found to suppress growth.

For twelve compounds, zone of inhibition and MIC results are on record in ChEMBL document CHEMBL1149772, “GdCl(3) catalysed Grieco condensation: a facile approach for the synthesis of novel pyrimidine and annulated pyrimidine fused indazole derivatives in single pot under mild conditions and their anti-microbial activity” (2008).

Common to all, as to assay type: functional
Assay [1] concerns Candida albicans. Description: Antifungal activity against Candida albicans MTCC 227 at 100 ug/ml by agar cup diffusion method. The following applies: read-out: IZ. An outline of the steps: (§1)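 Agar cup diffusion on autoclaved potato dextrose agar (15 lb/inch², 20 min). A week-old culture was spread over the solidified agar, and 6 mm cups were bored. Compounds were in DMSO at 100–150; amphotericin-B reference at 50; DMSO control. Plates held at 28 °C for 48 h. Inhibition zone diameter read in mm.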

Assay [2] has as its system Candida albicans. Description: Antifungal activity against Candida albicans MTCC 227 at 150 ug/ml by agar cup diffusion method. The following applies: read-out: IZ. An outline of the steps: as §1
In assay [3] the test system is Aspergillus niger. Description: Antifungal activity against Aspergillus niger MTCC 1344 at 150 ug/ml by agar cup diffusion method. The following applies: read-out: IZ. An outline of the steps:
as §1

Assay [4] relates to Rhizopus arrhizus. Description: Antifungal activity against Rhizopus oryzae MTCC 262 at 150 ug/ml by agar cup diffusion method. The following applies: read-out: IZ. An outline of the steps:
as §1

Assay [5] relates to Aspergillus niger. Kind of assay: Antifungal activity against Aspergillus niger MTCC 1344 at 100 ug/ml by agar cup diffusion method. The conditions noted are these: read-out: IZ. An outline of the steps:
as §1

Assay [6] has as its system Escherichia coli. Description: Antibacterial activity against Escherichia coli MTCC 443 by broth dilution method. An outline of the steps: (§2)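 Test bacteria kept on nutrient agar slants and subcultured in Petri dishes before testing. Nutrient agar and nutrient broth media. Compounds dissolved in acetone. MIC determined by broth dilution.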
(In general: Broth dilution looks for growth in wells or tubes with falling amounts of substance.)

Assay [7] relates to Bacillus subtilis. Kind of assay: Antibacterial activity against Bacillus subtilis MTCC 441 by broth dilution method. An outline of the steps:
as §2

Assay [8] relates to Staphylococcus aureus. Kind of assay: Antibacterial activity against Staphylococcus aureus MTCC 96 by broth dilution method. An outline of the steps: as §2
Assay [9] deals with Rhizopus arrhizus. Description: Antifungal activity against Rhizopus oryzae MTCC 262 at 100 ug/ml by agar cup diffusion method. The conditions noted are these: read-out: IZ. An outline of the steps:
as §1

For assay [10], the system named is Pseudomonas aeruginosa. Kind of assay: Antibacterial activity against Pseudomonas aeruginosa MTCC 1688 by broth dilution method. An outline of the steps: as §2
Assay [11] has as its system Candida albicans. Kind of assay: Antifungal activity against Candida albicans MTCC 227 at 50 ug/ml by agar cup diffusion method. The following applies: MTCC 227, read-out: IZ.
The test system of assay [12] is Rhizopus arrhizus. Description: Antifungal activity against Rhizopus oryzae MTCC 262 at 50 ug/ml by agar cup diffusion method. The following applies: MTCC 262, read-out: IZ. An outline of the steps:
as §1

Assay [13] deals with Saccharomyces cerevisiae. Description: Antifungal activity against Saccharomyces cerevisiae MTCC 36 at 50 ug/ml by agar cup diffusion method. The conditions noted are these: MTCC 36, read-out: IZ. An outline of the steps:
as §1

For assay [14], the system named is Aspergillus niger. Description: Antifungal activity against Aspergillus niger MTCC 1344 at 50 ug/ml by agar cup diffusion method. The following applies: MTCC 1344, read-out: IZ. An outline of the steps: as §1

The structures appear in SMILES notation. ≈ marks a conversion by molar mass, not a printed value.

For `N#Cc1c(-c2ccccc2)cc(C(F)(F)F)c2c3n(nc12)[C@H]1C=CCC[C@H]1CN3`, the zone of inhibition at 100 µg/mL was determined as 7 mm in assay [1], 10 mm in assay [5] and 8 mm in assay [9]. Further, the results for the zone of inhibition at 150 µg/mL in assay [2], in [3] and in [4] were 8 mm, 12 mm and 12 mm, respectively. The MIC in assay [6] turned out to be 37.5 µg/mL (≈ 95.1 µM); in [7], 150 µg/mL (≈ 380 µM); in assay [8] it was 75 µg/mL (≈ 190 µM); in assay [10] it was 75 µg/mL (≈ 190 µM).

As to `CC1(c2ccccc2)CCNc2c3c(C(F)(F)F)cc(-c4ccccc4)c(C#N)c3nn21` (configuration not stated), in [1], the zone of inhibition at 100 µg/mL was 8 mm. For the same compound, the zone of inhibition at 150 µg/mL in assay [2] worked out at 9 mm; in assay [4] it was 12 mm. The MIC came out at 37.5 µg/mL (≈ 86.7 µM) in assay [6], 75 µg/mL (≈ 173 µM) in assay [7], 75 µg/mL (≈ 173 µM) in assay [8] and 75 µg/mL (≈ 173 µM) in assay [10].

As for `N#Cc1c(-c2ccccc2)cc(C(F)(F)F)c2c3n(nc12)[C@@]1(c2ccccc2)CCCC[C@H]1CN3`, in assay [1], the zone of inhibition at 100 µg/mL amounted to 9 mm. Further, the zone of inhibition at 150 µg/mL was determined as 11 mm in assay [2], 10 mm in assay [3] and 9 mm in assay [4]. The MIC worked out at 37.5 µg/mL (≈ 79.4 µM) in assay [6], 75 µg/mL (≈ 159 µM) in [7], 37.5 µg/mL (≈ 79.4 µM) in [8] and 75 µg/mL (≈ 159 µM) in assay [10].

In the case of `N#Cc1c(C(F)(F)F)cc(-c2ccccc2)c2c3n(nc12)[C@H]1OCCC[C@H]1CN3`, in [1], the zone of inhibition at 100 µg/mL is 8 mm. Further, the zone of inhibition at 150 µg/mL in assay [2] was 10 mm; in [4] it was 9 mm. Moreover, the MIC came to 75 µg/mL (≈ 188 µM) in assay [6], 150 µg/mL (≈ 377 µM) in assay [7], 150 µg/mL (≈ 377 µM) in assay [8] and 150 µg/mL (≈ 377 µM) in [10].

Consider `N#Cc1c(C(F)(F)F)cc(-c2ccccc2)c2c3n(nc12)C(c1ccccc1)CCN3` (configuration not stated), for which the zone of inhibition at 150 µg/mL in assay [4] turned out to be 10 mm. In assay [9], the zone of inhibition at 100 µg/mL is 8 mm.

Take `N#Cc1c(-c2ccccc2)cc(C(F)(F)F)c2c3n(nc12)[C@H]1OCCC[C@H]1CN3`: the MIC came to 75 µg/mL (≈ 188 µM) in [6], 150 µg/mL (≈ 377 µM) in assay [7], 75 µg/mL (≈ 188 µM) in assay [8] and 150 µg/mL (≈ 377 µM) in [10]. In [9], the zone of inhibition at 100 µg/mL came to 9 mm.

Turning to `C=CC1(C)CCNc2c3c(-c4ccccc4)cc(C(F)(F)F)c(C#N)c3nn21` (configuration not stated), the MIC in assay [6] stood at 150 µg/mL (≈ 392 µM); in assay [7], 75 µg/mL (≈ 196 µM); in assay [8], 150 µg/mL (≈ 392 µM); in assay [10] it was 75 µg/mL (≈ 196 µM).

Consider `N#Cc1c(-c2ccccc2)cc(C(F)(F)F)c2c3n(nc12)[C@H]1C=CC[C@H]1CN3`, for which the zone of inhibition at 150 µg/mL in [2] worked out at 9 mm; in assay [3] it was 10 mm. Also, the MIC in assay [6] is 37.5 µg/mL (≈ 98.6 µM); in [7] it was 150 µg/mL (≈ 394 µM); in assay [8], 37.5 µg/mL (≈ 98.6 µM); in [10], 75 µg/mL (≈ 197 µM).

For the compound `N#Cc1c(-c2ccccc2)cc(C(F)(F)F)c2c3n(nc12)C(c1ccccc1)CCN3` (configuration not stated), the MIC in assay [6] was found to be 25 µg/mL (≈ 59.7 µM); in [7] it was 50 µg/mL (≈ 119 µM); in [8], 50 µg/mL (≈ 119 µM); in [10] it was 50 µg/mL (≈ 119 µM).

Consider `C=CC1(C)CCNc2c3c(C(F)(F)F)cc(-c4ccccc4)c(C#N)c3nn21` (configuration not stated), for which the zone of inhibition at 100 µg/mL in [1] and in assay [5] was 7 mm each time. Besides, the zone of inhibition at 150 µg/mL in assay [2] and in assay [3] was 8 mm throughout. Also, the MIC turned out to be 150 µg/mL (≈ 392 µM) in assay [6], 150 µg/mL (≈ 392 µM) in assay [7], 75 µg/mL (≈ 196 µM) in [8] and 150 µg/mL (≈ 392 µM) in assay [10].

Take `N#Cc1c(-c2ccccc2)cc(C(F)(F)F)c2c3n(nc12)[C@H]1c2ccccc2C[C@H]1CN3`: the zone of inhibition at 150 µg/mL in assay [3] and in assay [4] was 9 mm in each case. Further, the MIC stood at 75 µg/mL (≈ 174 µM) in assay [6], 75 µg/mL (≈ 174 µM) in [7], 150 µg/mL (≈ 348 µM) in assay [8] and 150 µg/mL (≈ 348 µM) in assay [10]. For the same compound, in [9], the zone of inhibition at 100 µg/mL was 7 mm.

For the compound `C[C@@H]1[C@H](O)[C@@H](C)/C=C/C=C/C=C/C=C/C=C/C=C/C=C/[C@H](O[C@@H]2O[C@H](C)[C@@H](O)[C@H](N)[C@@H]2O)C[C@@H]2O[C@](O)(C[C@@H](O)C[C@@H](O)[C@H](O)CC[C@@H](O)C[C@@H](O)CC(=O)O[C@H]1C)C[C@H](O)[C@H]2C(=O)O` [AMPHOTERICIN B], the zone of inhibition at 50 µg/mL in assay [11] turned out to be 22 mm; in [12], 26 mm; in assay [13], 23 mm; in assay [14] it was 23.5 mm.
